From ChEMBL document CHEMBL1250448, “Inhibitor hijacking of Akt activation” (Nat Chem Biol, 2009)
The source made the active and inactive calls. No cut-off for these calls is given here.

How the values were obtained:
[1] = biological target: T1, RAC-alpha serine/threonine-protein kinase (Homo sapiens, UniProt P31749); experiment: Induction of AKT1 Ser473 phosphorylation expressed in IGF1-stimulated HEK293 cells treated 20 mins before IGF1 stimulation by immunoblotting; format: cell-based
How it was run: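 HEK293 cells (not transfected), serum-starved overnight, then given inhibitor for 20 min before 50 ng/ml IGF-1 for a further 10 min. Cells detached in ice-cold Ca/Mg-free PBS with 0.04% EDTA and lysed in Tris pH 7.5 Triton buffer with protease/phosphatase inhibitors. Lysates cleared at 14000 g, protein equalised by Bradford, and pThr308, pSer473 and GSK3β pSer9 read by immunoblot with ECL.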

[2] = biological target: T1, RAC-alpha serine/threonine-protein kinase; experiment: Inhibition of wild type AKT1 expressed in HEK293 cells assessed as reduction of IGF1-induced GSK3-beta Ser9 phosphorylation treated 20 mins before IGF1 stimulation by immunoblotting; format: cell-based
How it was run: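 Untransfected HEK293 cells carrying endogenous Akt were serum-starved overnight. They were treated with compound for 20 min, then stimulated with 50 ng/ml IGF-1 for 10 min. DMSO stocks were diluted 1:1000. Lysates in Tris pH 7.5/Triton buffer with phosphatase inhibitors were immunoblotted for GSK3β Ser9 and Akt Thr308/Ser473 phosphorylation, read by ECL.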

[3] = biological target: Mast/stem cell growth factor receptor Kit (Homo sapiens) (UniProt P10721); experiment: Inhibition of KIT at 1 uM in presence of 100 uM ATP by Select Screen kinase assay relative to untreated control
How it was run: (§1)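 Single-concentration profiling at 1 μM against a panel of 220 purified kinases, run as an outsourced SelectScreen kinase profiling service. Activity is expressed as percent inhibition.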

[4] = biological target: Serine/threonine-protein kinase 3 (Homo sapiens) (UniProt Q13188); experiment: Inhibition of STK3 at 1 uM in presence of 10 uM ATP by Select Screen kinase assay relative to untreated control
[5] = biological target: Tyrosine-protein kinase FRK (Homo sapiens) (UniProt P42685); experiment: Inhibition of FRK at 1 uM in presence of 10 uM ATP by Select Screen kinase assay relative to untreated control
How it was run: (§2)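 Part of a 220-kinase panel of purified kinases, each tested with compound at 1 μM. Percent inhibition was measured in the Invitrogen SelectScreen profiling assay.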

[6] = biological target: Muscle, skeletal receptor tyrosine-protein kinase (Homo sapiens) (UniProt O15146); experiment: Inhibition of MUSK at 1 uM in presence of 100 uM ATP by Select Screen kinase assay relative to untreated control
[7] = biological target: Ephrin type-B receptor 3 (Homo sapiens) (UniProt P54753); experiment: Inhibition of EPHB3 at 1 uM in presence of 10 uM ATP by Select Screen kinase assay relative to untreated control; how it was run: as §2
[8] = biological target: cGMP-dependent protein kinase 1 (Homo sapiens) (UniProt Q13976); experiment: Inhibition of PRKG1 at 1 uM in presence of 10 uM ATP by Select Screen kinase assay relative to untreated control
[9] = biological target: Protein kinase C theta type (Homo sapiens) (UniProt Q04759); experiment: Inhibition of PRKCQ at 1 uM in presence of 10 uM ATP by Select Screen kinase assay relative to untreated control
[10] = biological target: Dual specificity protein kinase CLK1 (Homo sapiens) (UniProt P49759); experiment: Inhibition of CLK1 at 1 uM in presence of 100 uM ATP by Select Screen kinase assay relative to untreated control; how it was run: as §2
[11] = system: Proto-oncogene tyrosine-protein kinase receptor Ret (Homo sapiens), P07949 [V804L]; experiment: Inhibition of RET V804L mutant at 1 uM in presence of 10 uM ATP by Select Screen kinase assay relative to untreated control
How it was run: (§3)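 Commercial SelectScreen profiling panel of 220 purified kinases. Each kinase was tested at a single inhibitor concentration of 1 μM, and activity was expressed as percent inhibition.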

[12] = biological target: Protein kinase C alpha type (Homo sapiens) (UniProt P17252); experiment: Inhibition of PRKCA at 1 uM in presence of 10 uM ATP by Select Screen kinase assay relative to untreated control
[13] = system: Tyrosine-protein kinase ABL1 (Homo sapiens), P00519 [G250E]; experiment: Inhibition of ABL1 G250E mutant at 1 uM in presence of 10 uM ATP by Select Screen kinase assay relative to untreated control
How it was run: (§4)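 Single-point screen at 1 μM against a panel of 220 purified kinases, run by Invitrogen staff as a SelectScreen profiling service. Read-out is percent inhibition of kinase activity.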

[14] = biological target: Calcium/calmodulin-dependent protein kinase type II subunit delta (Homo sapiens) (UniProt Q13557); experiment: Inhibition of CAMK2D at 1 uM in presence of 10 uM ATP by Select Screen kinase assay relative to untreated control; how it was run: as §4
[15] = biological target: Death-associated protein kinase 3 (Homo sapiens) (UniProt O43293); experiment: Inhibition of DAPK3 at 1 uM in presence of 10 uM ATP by Select Screen kinase assay relative to untreated control; how it was run: as §2
[16] = biological target: Serine/threonine-protein kinase Sgk1 (Homo sapiens) (UniProt O00141); experiment: Inhibition of SGK at 1 uM in presence of 10 uM ATP by Select Screen kinase assay relative to untreated control
[17] = biological target: Receptor-type tyrosine-protein kinase FLT3 (Homo sapiens) (UniProt P36888); experiment: Inhibition of FLT3 at 1 uM in presence of 10 uM ATP by Select Screen kinase assay relative to untreated control; how it was run: as §1
[18] = biological target: Serine/threonine-protein kinase N1 (Homo sapiens) (UniProt Q16512); experiment: Inhibition of PKN1 at 1 uM in presence of 10 uM ATP by Select Screen kinase assay relative to untreated control
How it was run: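 Profiling panel of 220 purified kinases (SelectScreen), each compound tested at 1 μM. Read-out is percent inhibition of kinase activity.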

[19] = biological target: Insulin receptor (Homo sapiens) (UniProt P06213); experiment: Inhibition of INSR at 1 uM in presence of 10 uM ATP by Select Screen kinase assay relative to untreated control
[20] = biological target: Calcium/calmodulin-dependent protein kinase type IV (Homo sapiens) (UniProt Q16566); experiment: Inhibition of CAMK4 at 1 uM in presence of 10 uM ATP by Select Screen kinase assay relative to untreated control; how it was run: as §4
[21] = biological target: SRSF protein kinase 3 (Homo sapiens) (UniProt Q9UPE1); experiment: Inhibition of STK23 at 1 uM in presence of 10 uM ATP by Select Screen kinase assay relative to untreated control; how it was run: as §3
[22] = biological target: Mitogen-activated protein kinase kinase kinase kinase 4 (Homo sapiens) (UniProt O95819); experiment: Inhibition of MAP4K4 at 1 uM in presence of 10 uM ATP by Select Screen kinase assay relative to untreated control
[23] = biological target: cGMP-dependent protein kinase 2 (Homo sapiens) (UniProt Q13237); experiment: Inhibition of PRKG2 at 1 uM in presence of 10 uM ATP by Select Screen kinase assay relative to untreated control
[24] = biological target: Rho-associated protein kinase 1 (Homo sapiens) (UniProt Q13464); experiment: Inhibition of ROCK1 at 1 uM in presence of 10 uM ATP by Select Screen kinase assay relative to untreated control

T1 sequence (P31749 whole entry): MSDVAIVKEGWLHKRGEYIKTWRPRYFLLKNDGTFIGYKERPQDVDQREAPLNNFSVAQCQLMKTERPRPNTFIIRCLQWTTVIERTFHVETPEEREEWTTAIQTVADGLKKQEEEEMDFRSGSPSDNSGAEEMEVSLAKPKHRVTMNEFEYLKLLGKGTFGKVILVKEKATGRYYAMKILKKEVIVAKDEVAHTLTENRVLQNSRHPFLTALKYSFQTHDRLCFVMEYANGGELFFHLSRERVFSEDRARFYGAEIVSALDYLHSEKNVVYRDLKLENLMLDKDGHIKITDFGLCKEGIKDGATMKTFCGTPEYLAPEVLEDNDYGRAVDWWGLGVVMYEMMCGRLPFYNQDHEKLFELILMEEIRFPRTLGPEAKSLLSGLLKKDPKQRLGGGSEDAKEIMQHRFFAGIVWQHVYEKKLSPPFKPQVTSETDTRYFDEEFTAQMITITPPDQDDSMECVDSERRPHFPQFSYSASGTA
Chain of Muscle, skeletal receptor tyrosine-protein kinase (Homo sapiens) (O15146 whole entry): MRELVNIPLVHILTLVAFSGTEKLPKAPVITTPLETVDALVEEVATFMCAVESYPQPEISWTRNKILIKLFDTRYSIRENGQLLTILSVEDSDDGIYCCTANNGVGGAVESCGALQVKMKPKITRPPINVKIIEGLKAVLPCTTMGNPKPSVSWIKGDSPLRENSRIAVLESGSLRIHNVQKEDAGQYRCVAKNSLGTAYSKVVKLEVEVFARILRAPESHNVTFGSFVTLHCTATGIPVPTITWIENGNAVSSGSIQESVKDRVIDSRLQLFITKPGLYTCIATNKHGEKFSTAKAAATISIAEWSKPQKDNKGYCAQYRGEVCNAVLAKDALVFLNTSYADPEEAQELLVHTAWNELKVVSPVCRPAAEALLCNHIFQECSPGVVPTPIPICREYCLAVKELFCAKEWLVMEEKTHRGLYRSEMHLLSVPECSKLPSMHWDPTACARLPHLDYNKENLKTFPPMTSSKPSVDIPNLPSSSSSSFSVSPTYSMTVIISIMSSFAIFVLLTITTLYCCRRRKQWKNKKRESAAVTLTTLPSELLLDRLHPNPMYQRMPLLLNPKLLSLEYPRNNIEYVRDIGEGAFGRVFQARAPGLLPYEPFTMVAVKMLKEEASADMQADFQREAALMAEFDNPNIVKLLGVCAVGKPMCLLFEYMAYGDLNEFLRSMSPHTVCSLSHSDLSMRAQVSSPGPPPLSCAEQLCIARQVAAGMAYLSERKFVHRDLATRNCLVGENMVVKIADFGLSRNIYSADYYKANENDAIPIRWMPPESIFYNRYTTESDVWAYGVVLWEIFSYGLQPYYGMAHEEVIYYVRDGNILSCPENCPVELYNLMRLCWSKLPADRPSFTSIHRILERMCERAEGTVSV
Chain of Ephrin type-B receptor 3 (Homo sapiens) (P54753 whole entry): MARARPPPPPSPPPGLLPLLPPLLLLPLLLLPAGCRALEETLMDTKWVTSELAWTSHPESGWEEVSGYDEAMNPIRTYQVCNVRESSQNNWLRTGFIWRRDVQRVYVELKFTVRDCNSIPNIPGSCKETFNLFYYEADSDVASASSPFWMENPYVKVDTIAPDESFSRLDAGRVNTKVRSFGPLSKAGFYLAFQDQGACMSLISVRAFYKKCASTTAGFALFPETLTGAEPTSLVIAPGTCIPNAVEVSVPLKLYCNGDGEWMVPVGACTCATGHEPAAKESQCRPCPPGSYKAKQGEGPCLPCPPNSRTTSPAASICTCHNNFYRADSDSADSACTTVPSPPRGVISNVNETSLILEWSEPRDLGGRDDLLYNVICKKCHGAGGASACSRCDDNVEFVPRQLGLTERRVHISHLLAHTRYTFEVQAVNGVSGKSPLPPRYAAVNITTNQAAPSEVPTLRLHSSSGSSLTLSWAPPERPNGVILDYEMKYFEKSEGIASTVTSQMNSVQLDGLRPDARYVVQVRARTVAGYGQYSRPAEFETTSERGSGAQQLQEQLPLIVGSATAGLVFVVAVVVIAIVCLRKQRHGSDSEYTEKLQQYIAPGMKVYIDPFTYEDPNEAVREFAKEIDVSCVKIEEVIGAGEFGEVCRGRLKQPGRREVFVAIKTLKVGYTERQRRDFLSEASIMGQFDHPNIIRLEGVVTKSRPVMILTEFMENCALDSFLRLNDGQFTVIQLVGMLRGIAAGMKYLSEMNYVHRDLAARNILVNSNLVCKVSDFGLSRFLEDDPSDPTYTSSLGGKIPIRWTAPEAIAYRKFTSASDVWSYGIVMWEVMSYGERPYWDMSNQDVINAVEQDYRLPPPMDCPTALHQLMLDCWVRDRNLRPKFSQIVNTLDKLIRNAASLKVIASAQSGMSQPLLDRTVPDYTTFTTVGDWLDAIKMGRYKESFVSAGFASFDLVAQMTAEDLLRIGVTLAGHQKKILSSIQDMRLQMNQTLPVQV
Chain of Proto-oncogene tyrosine-protein kinase receptor Ret (Homo sapiens), P07949 [V804L] (P07949 whole entry V804L): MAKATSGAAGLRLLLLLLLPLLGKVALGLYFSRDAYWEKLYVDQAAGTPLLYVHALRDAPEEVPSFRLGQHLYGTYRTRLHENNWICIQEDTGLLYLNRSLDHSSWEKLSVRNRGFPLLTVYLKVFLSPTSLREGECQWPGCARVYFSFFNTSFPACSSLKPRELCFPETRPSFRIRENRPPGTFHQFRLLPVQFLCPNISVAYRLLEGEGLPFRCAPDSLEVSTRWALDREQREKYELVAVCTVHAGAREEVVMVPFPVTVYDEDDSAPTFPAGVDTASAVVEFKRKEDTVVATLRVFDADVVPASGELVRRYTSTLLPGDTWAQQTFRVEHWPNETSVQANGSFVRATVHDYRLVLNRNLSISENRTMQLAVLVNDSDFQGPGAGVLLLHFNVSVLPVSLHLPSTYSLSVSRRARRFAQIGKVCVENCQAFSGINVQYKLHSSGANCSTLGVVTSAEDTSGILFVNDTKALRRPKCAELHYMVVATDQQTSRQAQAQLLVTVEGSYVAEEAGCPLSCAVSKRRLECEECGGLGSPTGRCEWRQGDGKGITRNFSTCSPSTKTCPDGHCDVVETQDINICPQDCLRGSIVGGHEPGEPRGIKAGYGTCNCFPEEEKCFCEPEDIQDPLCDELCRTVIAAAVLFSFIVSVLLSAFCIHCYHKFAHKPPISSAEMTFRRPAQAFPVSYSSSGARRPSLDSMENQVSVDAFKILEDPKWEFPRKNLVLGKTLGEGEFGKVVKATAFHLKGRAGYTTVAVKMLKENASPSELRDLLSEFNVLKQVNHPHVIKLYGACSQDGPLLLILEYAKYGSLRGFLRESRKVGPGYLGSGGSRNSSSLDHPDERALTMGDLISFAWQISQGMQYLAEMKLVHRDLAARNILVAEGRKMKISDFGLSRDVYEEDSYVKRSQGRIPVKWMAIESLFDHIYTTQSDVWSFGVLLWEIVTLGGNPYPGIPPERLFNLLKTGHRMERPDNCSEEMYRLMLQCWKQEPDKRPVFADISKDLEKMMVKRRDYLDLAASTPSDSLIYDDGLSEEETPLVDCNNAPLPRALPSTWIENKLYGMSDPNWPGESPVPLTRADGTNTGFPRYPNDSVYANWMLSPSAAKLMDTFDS
Chain of Serine/threonine-protein kinase N1 (Homo sapiens) (Q16512 2-942 limits assumed): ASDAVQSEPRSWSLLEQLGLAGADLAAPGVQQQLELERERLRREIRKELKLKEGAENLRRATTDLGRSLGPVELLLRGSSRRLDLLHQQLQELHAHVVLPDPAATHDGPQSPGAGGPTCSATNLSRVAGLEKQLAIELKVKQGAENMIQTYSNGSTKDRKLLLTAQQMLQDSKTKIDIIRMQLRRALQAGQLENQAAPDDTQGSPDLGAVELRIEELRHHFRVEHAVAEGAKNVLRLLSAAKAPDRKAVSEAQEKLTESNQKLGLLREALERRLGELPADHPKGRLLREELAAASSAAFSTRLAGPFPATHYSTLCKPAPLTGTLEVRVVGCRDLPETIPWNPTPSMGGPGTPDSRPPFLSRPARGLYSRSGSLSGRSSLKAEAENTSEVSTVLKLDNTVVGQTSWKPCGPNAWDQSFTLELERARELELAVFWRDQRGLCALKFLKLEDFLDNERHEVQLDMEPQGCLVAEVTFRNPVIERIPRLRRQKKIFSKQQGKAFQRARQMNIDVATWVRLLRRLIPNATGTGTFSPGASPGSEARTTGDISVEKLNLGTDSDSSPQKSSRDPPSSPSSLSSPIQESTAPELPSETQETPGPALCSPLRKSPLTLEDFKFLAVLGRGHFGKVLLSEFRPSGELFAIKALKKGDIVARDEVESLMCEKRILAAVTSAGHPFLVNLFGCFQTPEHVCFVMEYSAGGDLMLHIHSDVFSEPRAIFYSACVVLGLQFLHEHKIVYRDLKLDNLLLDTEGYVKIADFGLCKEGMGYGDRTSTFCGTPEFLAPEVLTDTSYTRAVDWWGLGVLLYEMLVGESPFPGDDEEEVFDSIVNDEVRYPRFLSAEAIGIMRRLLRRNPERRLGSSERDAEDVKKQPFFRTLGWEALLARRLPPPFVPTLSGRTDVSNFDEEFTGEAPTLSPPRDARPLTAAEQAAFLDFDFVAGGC

inhibition [3] | inhibition [4] | inhibition [5] | inhibition [6] | inhibition [7] | inhibition [8] | inhibition [9] | inhibition [10] | inhibition [11] | inhibition [12] | inhibition [13] | inhibition [14] | inhibition [16] | inhibition [17] | inhibition [18] | inhibition [19] | inhibition [20] | Compound | Activity [1] | inhibition [2] | inhibition [15] | further results
 |  |  |  |  |  |  |  |  |  |  |  |  |  |  |  |  | CCCc1cc(-c2cncc(OC[C@@H](N)Cc3c[nH]c4ccccc34)c2)cc2c(C)n[nH]c12 | inactive | inactive |  | 
-7% | 9% | 11% | 19% | 13% | 52% | 15% | 74% | 66% | 21% | 7% | 11% | 13% | 60% | 18% | 3% | 0% | COc1ccccc1N1CCN(c2ncnc3[nH]nc(Br)c23)CC1 |  |  | 14% | inhibition [21]: 3%; inhibition [22]: 73%; inhibition [23]: 92%; inhibition [24]: -2%
 |  |  |  |  |  |  |  |  |  |  |  |  |  |  |  |  | Cc1n[nH]c2ccc(-c3cncc(OC[C@@H](N)Cc4c[nH]c5ccccc45)c3)cc12 | Active | Active |  | 
13% | 21% | 16% | 76% | 10% | 22% | 38% | 30% | 93% | 61% | 18% | 85% | 53% | 95% | 84% | 7% | 8% | O=C(NCCCNc1nc(Nc2cccc(NC(=O)N3CCCC3)c2)ncc1I)c1cccs1 |  |  | 13% | inhibition [21]: 6%; inhibition [22]: 39%; inhibition [23]: 29%; inhibition [24]: 48%
